# Measured values taken from ChEMBL document CHEMBL3232894, “Discovery of AMG 925, a FLT3 and CDK4 dual kinase inhibitor with preferential affinity for the activated state of FLT3” (J Med Chem, 2014).
# Target: Cytochrome P450 3A4 (Homo sapiens, UniProt P08684)
# Assay: Inhibition of CYP3A4 (unknown origin)
# Type: ADME
# Settings: not given
# Chain of Cytochrome P450 3A4 (P08684 whole entry): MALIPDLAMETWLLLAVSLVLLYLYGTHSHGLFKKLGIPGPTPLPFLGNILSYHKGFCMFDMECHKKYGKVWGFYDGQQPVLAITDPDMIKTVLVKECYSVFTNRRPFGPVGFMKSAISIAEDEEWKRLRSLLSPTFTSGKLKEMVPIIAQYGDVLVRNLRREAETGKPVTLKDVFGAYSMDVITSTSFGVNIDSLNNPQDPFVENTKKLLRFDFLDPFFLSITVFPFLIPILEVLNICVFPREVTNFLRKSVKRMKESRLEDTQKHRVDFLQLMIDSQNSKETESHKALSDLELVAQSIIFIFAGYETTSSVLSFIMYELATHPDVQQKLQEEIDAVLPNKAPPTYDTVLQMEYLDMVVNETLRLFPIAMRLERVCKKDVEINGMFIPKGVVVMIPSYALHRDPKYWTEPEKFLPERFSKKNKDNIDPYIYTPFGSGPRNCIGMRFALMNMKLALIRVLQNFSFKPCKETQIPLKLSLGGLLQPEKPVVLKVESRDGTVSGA
row,Structure (SMILES),IC50
1,c1cc2c3cnc(Nc4ccc(N5CCNCC5)cn4)nc3n(C3CCCC3)c2nn1,> 10000 nM
2,C[C@@H](CO)n1c2cnccc2c2cnc(Nc3ccc(N4CCNCC4)cn3)nc21,> 10000 nM
3,CC1(C)CCC(n2c3cnccc3c3cnc(Nc4ccc(N5CCNCC5)cn4)nc32)CC1,9500 nM
4,C[C@H]1CC[C@H](n2c3cnccc3c3cnc(Nc4ccc(N5CCNCC5)cn4)nc32)CC1,> 10000 nM
5,c1cc2c3cnc(Nc4ccc(N5CCNCC5)cn4)nc3n(C3CCCC3)c2cn1,550 nM
6,Fc1nccc2c3cnc(Nc4ccc(N5CCNCC5)cn4)nc3n(C3CCCC3)c12,> 10000 nM

# Test system: not listed separately
# Assay: Clearance in iv dosed rat
# Type: ADME, organism-based
# Settings: in vivo
# Method in brief: (§1)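 Intravenous and oral (gavage, solution) PK in rat, dog and cynomolgus monkey. The rat vehicle for both routes was water/acetate/tween at pH 4, 96/3/1 (v/v/v). Dog and monkey iv doses used 40% PG aqueous solution at pH 2, and their oral doses used 20% captisol aqueous solution.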
row,Structure (SMILES),clearance
1,c1cc2c3cnc(Nc4ccc(N5CCNCC5)cn4)nc3n(C3CCCC3)c2nn1,93.3 mL/min/kg
2,c1cc2c3cnc(Nc4ccc(N5CCNCC5)cn4)nc3n(C3CCCC3)c2cn1,16.3 mL/min/kg
3,Fc1nccc2c3cnc(Nc4ccc(N5CCNCC5)cn4)nc3n(C3CCCC3)c12,35 mL/min/kg

# Test system: not listed separately
# Assay: Antiproliferative activity against Rb-negative human MDA-MB-436 cells assessed as incorporation of [3H]thymidine into DNA after 72 hrs by beta-plate counting analysis
# Type: functional
# Settings: not given
row,Structure (SMILES),IC50
1,c1cc2c3cnc(Nc4ccc(N5CCNCC5)cn4)nc3n(C3CCCC3)c2nn1,7050 nM
2,C[C@@H](CO)n1c2cnccc2c2cnc(Nc3ccc(N4CCNCC4)cn3)nc21,30000 nM
3,CC1(C)CCC(n2c3cnccc3c3cnc(Nc4ccc(N5CCNCC5)cn4)nc32)CC1,2010 nM
4,C[C@H]1CC[C@H](n2c3cnccc3c3cnc(Nc4ccc(N5CCNCC5)cn4)nc32)CC1,1210 nM
5,c1cc2c3cnc(Nc4ccc(N5CCNCC5)cn4)nc3n(C3CCCC3)c2cn1,1760 nM
6,Fc1nccc2c3cnc(Nc4ccc(N5CCNCC5)cn4)nc3n(C3CCCC3)c12,2610 nM

# Test system: MOLM-13
# Assay: Antiproliferative activity against human MOLM13 cells harboring FLT3 ITD mutant assessed as incorporation of [3H]thymidine into DNA after 72 hrs by beta-plate counting analysis
# Type: functional, cell-based
# Settings: not given
row,Structure (SMILES),IC50
1,CC1(C)CCC(n2c3cnccc3c3cnc(Nc4ccc(N5CCNCC5)cn4)nc32)CC1,35 nM
2,C[C@H]1CC[C@H](n2c3cnccc3c3cnc(Nc4ccc(N5CCNCC5)cn4)nc32)CC1,13 nM
3,c1cc2c3cnc(Nc4ccc(N5CCNCC5)cn4)nc3n(C3CCCC3)c2cn1,5 nM
4,Fc1nccc2c3cnc(Nc4ccc(N5CCNCC5)cn4)nc3n(C3CCCC3)c12,21 nM

# Test system: COLO 205
# Assay: Antiproliferative activity against Rb-positive human COLO205 cells assessed as incorporation of [14C]thymidine into DNA after 72 hrs by beta-plate counting analysis
# Settings: not given
row,Structure (SMILES),IC50
1,c1cc2c3cnc(Nc4ccc(N5CCNCC5)cn4)nc3n(C3CCCC3)c2nn1,51 nM
2,C[C@@H](CO)n1c2cnccc2c2cnc(Nc3ccc(N4CCNCC4)cn3)nc21,1240 nM
3,CC1(C)CCC(n2c3cnccc3c3cnc(Nc4ccc(N5CCNCC5)cn4)nc32)CC1,28 nM
4,C[C@H]1CC[C@H](n2c3cnccc3c3cnc(Nc4ccc(N5CCNCC5)cn4)nc32)CC1,20 nM
5,c1cc2c3cnc(Nc4ccc(N5CCNCC5)cn4)nc3n(C3CCCC3)c2cn1,25 nM
6,Fc1nccc2c3cnc(Nc4ccc(N5CCNCC5)cn4)nc3n(C3CCCC3)c12,52 nM

# Target: Cyclin-dependent kinase 4/cyclin D1 (Homo sapiens, UniProt P11802)
# Sequence (P11802 whole entry): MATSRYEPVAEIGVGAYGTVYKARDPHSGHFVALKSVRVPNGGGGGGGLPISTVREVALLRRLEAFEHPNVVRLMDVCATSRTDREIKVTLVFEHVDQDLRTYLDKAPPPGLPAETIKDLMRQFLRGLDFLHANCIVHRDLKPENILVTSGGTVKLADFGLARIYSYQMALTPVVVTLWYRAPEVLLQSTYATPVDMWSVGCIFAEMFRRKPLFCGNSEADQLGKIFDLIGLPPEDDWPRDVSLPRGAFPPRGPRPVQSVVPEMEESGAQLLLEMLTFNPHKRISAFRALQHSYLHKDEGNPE
# Sequence (P24385 whole entry, further chain): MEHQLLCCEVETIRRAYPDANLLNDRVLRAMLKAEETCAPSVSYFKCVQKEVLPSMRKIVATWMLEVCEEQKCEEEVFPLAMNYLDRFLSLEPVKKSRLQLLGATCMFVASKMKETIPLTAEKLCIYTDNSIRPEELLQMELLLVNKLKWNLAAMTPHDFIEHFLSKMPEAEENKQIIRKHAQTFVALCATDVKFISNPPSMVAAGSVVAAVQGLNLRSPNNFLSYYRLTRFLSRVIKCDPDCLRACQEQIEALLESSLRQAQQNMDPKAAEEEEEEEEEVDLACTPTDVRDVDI
# Assay: Inhibition of CDK4/cyclin D1 (unknown origin) using Rb as substrate after 60 mins by scintillation counting analysis in presence of [r-33P]ATP
# Type: protein-complex assay
# Settings: not given
row,Structure (SMILES),IC50
1,c1cc2c3cnc(Nc4ccc(N5CCNCC5)cn4)nc3n(C3CCCC3)c2nn1,51 nM
2,C[C@@H](CO)n1c2cnccc2c2cnc(Nc3ccc(N4CCNCC4)cn3)nc21,40 nM
3,CC1(C)CCC(n2c3cnccc3c3cnc(Nc4ccc(N5CCNCC5)cn4)nc32)CC1,1 nM
4,C[C@H]1CC[C@H](n2c3cnccc3c3cnc(Nc4ccc(N5CCNCC5)cn4)nc32)CC1,7 nM
5,c1cc2c3cnc(Nc4ccc(N5CCNCC5)cn4)nc3n(C3CCCC3)c2cn1,3 nM
6,Fc1nccc2c3cnc(Nc4ccc(N5CCNCC5)cn4)nc3n(C3CCCC3)c12,3 nM

# Target: CYP3A4 (Homo sapiens, UniProt P08684)
# Sequence (P08684 whole entry): as the sequence (P08684 whole entry) above
# Assay: Inhibition of CYP3A4 (unknown origin) at 3 uM
# Type: ADME
# Settings: not given
row,Structure (SMILES),inhibition at 3 µM
1,c1cc2c3cnc(Nc4ccc(N5CCNCC5)cn4)nc3n(C3CCCC3)c2nn1,< 10%
2,C[C@@H](CO)n1c2cnccc2c2cnc(Nc3ccc(N4CCNCC4)cn3)nc21,17%
3,CC1(C)CCC(n2c3cnccc3c3cnc(Nc4ccc(N5CCNCC5)cn4)nc32)CC1,51%
4,C[C@H]1CC[C@H](n2c3cnccc3c3cnc(Nc4ccc(N5CCNCC5)cn4)nc32)CC1,20%
5,c1cc2c3cnc(Nc4ccc(N5CCNCC5)cn4)nc3n(C3CCCC3)c2cn1,90%
6,Fc1nccc2c3cnc(Nc4ccc(N5CCNCC5)cn4)nc3n(C3CCCC3)c12,< 10%

# Test system: not listed separately
# Assay: Oral bioavailability in rat
# Type: ADME, organism-based
# Settings: in vivo
# Method in brief: as §1
row,Structure (SMILES),bioavailability
1,c1cc2c3cnc(Nc4ccc(N5CCNCC5)cn4)nc3n(C3CCCC3)c2cn1,9.4%

# Target: T1, Receptor-type tyrosine-protein kinase FLT3 (Homo sapiens, UniProt P36888)
# T1 sequence (P36888 whole entry): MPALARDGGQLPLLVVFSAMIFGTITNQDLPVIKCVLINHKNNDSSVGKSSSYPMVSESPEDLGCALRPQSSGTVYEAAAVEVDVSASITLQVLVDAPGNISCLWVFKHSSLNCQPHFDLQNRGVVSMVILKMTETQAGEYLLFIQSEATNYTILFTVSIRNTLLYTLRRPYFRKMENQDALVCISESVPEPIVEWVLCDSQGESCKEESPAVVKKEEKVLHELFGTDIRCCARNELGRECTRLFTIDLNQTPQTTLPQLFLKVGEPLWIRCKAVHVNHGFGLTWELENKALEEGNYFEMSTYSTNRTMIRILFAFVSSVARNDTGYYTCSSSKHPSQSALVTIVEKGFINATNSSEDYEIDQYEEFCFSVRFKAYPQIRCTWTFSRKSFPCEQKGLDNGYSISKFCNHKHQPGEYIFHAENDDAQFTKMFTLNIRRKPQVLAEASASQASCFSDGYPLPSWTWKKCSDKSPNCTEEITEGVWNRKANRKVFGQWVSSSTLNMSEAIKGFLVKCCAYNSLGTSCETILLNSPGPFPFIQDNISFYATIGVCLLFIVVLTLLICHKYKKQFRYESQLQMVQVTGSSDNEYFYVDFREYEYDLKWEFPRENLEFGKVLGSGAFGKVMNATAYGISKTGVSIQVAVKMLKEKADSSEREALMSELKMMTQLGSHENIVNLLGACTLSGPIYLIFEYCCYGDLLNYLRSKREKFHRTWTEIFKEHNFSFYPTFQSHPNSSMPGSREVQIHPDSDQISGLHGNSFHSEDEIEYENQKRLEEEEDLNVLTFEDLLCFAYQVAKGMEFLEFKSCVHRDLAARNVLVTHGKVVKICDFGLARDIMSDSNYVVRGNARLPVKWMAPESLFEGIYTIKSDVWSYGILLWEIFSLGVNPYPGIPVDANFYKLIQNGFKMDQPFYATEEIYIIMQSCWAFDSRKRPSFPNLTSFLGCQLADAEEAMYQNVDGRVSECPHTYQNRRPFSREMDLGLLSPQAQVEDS
# Assay: Inhibition of GST-fused human FLT3 cytoplasmic domain (amino acids 564 to 993) using Ulight-JAK1 as substrate after 1 hr by TR-FRET assay
# Settings: not given
row,Structure (SMILES),IC50
1,c1cc2c3cnc(Nc4ccc(N5CCNCC5)cn4)nc3n(C3CCCC3)c2nn1,95 nM
2,C[C@@H](CO)n1c2cnccc2c2cnc(Nc3ccc(N4CCNCC4)cn3)nc21,43 nM
3,CC1(C)CCC(n2c3cnccc3c3cnc(Nc4ccc(N5CCNCC5)cn4)nc32)CC1,17 nM
4,C[C@H]1CC[C@H](n2c3cnccc3c3cnc(Nc4ccc(N5CCNCC5)cn4)nc32)CC1,2 nM
5,c1cc2c3cnc(Nc4ccc(N5CCNCC5)cn4)nc3n(C3CCCC3)c2cn1,14 nM
6,Fc1nccc2c3cnc(Nc4ccc(N5CCNCC5)cn4)nc3n(C3CCCC3)c12,11 nM

# Target: Cyclin-dependent kinase 1/cyclin B1 (Homo sapiens, UniProt P06493)
# Sequence (P06493 whole entry): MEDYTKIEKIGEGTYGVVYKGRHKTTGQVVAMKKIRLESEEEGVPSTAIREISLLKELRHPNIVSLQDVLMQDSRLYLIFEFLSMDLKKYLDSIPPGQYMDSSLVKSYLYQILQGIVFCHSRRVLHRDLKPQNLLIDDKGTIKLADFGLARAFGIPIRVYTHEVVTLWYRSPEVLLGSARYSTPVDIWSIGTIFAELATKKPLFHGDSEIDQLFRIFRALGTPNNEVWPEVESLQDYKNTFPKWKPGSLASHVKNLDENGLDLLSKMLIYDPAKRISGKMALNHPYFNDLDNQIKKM
# Sequence (P14635 whole entry, further chain): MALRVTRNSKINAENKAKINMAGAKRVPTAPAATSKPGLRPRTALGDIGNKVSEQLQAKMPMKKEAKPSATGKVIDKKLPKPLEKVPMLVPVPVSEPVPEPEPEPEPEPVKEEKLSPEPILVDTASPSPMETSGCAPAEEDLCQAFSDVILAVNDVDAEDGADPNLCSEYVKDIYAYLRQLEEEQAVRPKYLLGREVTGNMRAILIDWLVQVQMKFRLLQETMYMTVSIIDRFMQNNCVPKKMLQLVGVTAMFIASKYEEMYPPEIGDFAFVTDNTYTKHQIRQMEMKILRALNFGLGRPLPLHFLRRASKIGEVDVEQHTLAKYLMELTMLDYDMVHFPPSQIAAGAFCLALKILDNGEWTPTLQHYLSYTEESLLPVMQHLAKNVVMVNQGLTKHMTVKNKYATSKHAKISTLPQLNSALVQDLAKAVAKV
# Assay: Inhibition of CDK1/cyclin B (unknown origin) using histone H1 as substrate after 60 mins by scintillation counting analysis in presence of [r-33P]ATP
# Type: protein-complex assay
# Settings: not given
row,Structure (SMILES),IC50
1,c1cc2c3cnc(Nc4ccc(N5CCNCC5)cn4)nc3n(C3CCCC3)c2nn1,4780 nM
2,C[C@@H](CO)n1c2cnccc2c2cnc(Nc3ccc(N4CCNCC4)cn3)nc21,12800 nM
3,CC1(C)CCC(n2c3cnccc3c3cnc(Nc4ccc(N5CCNCC5)cn4)nc32)CC1,2910 nM
4,C[C@H]1CC[C@H](n2c3cnccc3c3cnc(Nc4ccc(N5CCNCC5)cn4)nc32)CC1,2660 nM
5,c1cc2c3cnc(Nc4ccc(N5CCNCC5)cn4)nc3n(C3CCCC3)c2cn1,3000 nM
6,Fc1nccc2c3cnc(Nc4ccc(N5CCNCC5)cn4)nc3n(C3CCCC3)c12,7560 nM
